Test system: MS2 coat protein
Experiment: apparent Kd, MS2 coat protein; higher = weaker binding; RNA-MaP array; FMN 200 µM where present
Method in brief: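 SNAP-549-labelled MS2 coat protein, doubled from 0.7 or 1.5 nM to 3 µM, was titrated over designs transcribed by stalled E. coli RNA polymerase on Illumina sequencing-chip clusters. Titrations were run without and then with constant ligand in 100 mM Tris-HCl pH 7.5, 80 mM KCl, 4 mM MgCl2, BSA, DTT, yeast tRNA and Tween-20. The apparent Kd is the median of filtered per-cluster fits to green signal normalised to red-channel RNA signal and control-cluster median Fmax.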

[1] = designed as: ON switch for flavin mononucleotide, no ligand
[2] = ligand present: flavin mononucleotide, designed as: ON switch for flavin mononucleotide
[3] = designed as: OFF switch for flavin mononucleotide, no ligand
[4] = ligand present: flavin mononucleotide, designed as: OFF switch for flavin mononucleotide

Sequence	apparent Kd [1]	apparent Kd [2]	apparent Kd [3]	apparent Kd [4]
ACUUCACAUGAGGAUCACCCAUGUCAGGCCGGACUAGGAUAUUAUCAUGCAGCGUGACCGUGAGAAGGAGUUGGAU	110 nM	114 nM		
GCCAAUAAGAUUGGCACCGGCGCGCAGGAUAUGCUGGCCUACAUGAGGAUCACCCAUGUCUAAAUGCAGAAGGGUGAGCUGAGC	444 nM	82.4 nM		
AACAAACAUGAGGAUCACCCAUGUCAGGAUAUGCACAAACAAACAAACAAACAAGCAAGCAGAAGGGACACAAC			21.7 nM	39.7 nM
AACUCGUCAGGAUAUGCAUGCAGUUGCUGCAUUUCGCCGUUGCAGAAGGGACAUGAGGAUCACCCAUGUAGGUC			42.4 nM	37.2 nM
CACAAGAAAGUCGAAGGUUGAAGUAGAAGGACAAUAACAUGACAUGAGGAUCACCCAUGUGCCAUGUAGGAUAUGCUUUAAUCG			8.54 nM	8.34 nM
GGUCCAUCAUGAGGAUAUGGCACCUUAUUGGUGCCAGAAGGCAUGUGUAUACACAUGAGGAUCACCCAUGUAAUAAAUUGGACC	144 nM	22.2 nM		
UUUUAACAUGAGGAUCACCCAUGUGAGGAUAUCGAAAUUUAUAUUAAUAUUAAUUAUUCGAGAAGGCACAUUUU			119 nM	126 nM
UGUCGGAGCAGAGGAUAUUACAUGAGGAUCACCCAUGUAUGAACCUAUAGCUGGAAACAGCAAUGUAAGAAGGCUGCUCCGACA			23.5 nM	338 nM
CCCUAGGUAGGAUAUACUUGGACUCGGCUGAUGUGCCUAAAACAUGAGGAUCACCCAUGUAGAAGGACUAAGGC			12.6 nM	11.6 nM
GGGACUUACGAGAAGGGCUACAUGAGGAUCACCCAUGUAAAUCUUCGGGUAGCAGGAUAUCGGCGGCUACAGGAGGGCCAAGUC			14.3 nM	90.7 nM
UUAUGUUUUGUAGGAUAUCAUAAGUUAUGUAUUAUAAUUGAAAUUUUGUUAUGAGAAGGACAUUUACAUGAGGAUCACCCAUGU			13.6 nM	9.96 nM
CUCAUGUGAGGAUAUGCUGCUCGUCACGAAAGUGAUGAGUAGCAGAAGGUACAUGAGGAUCACCCAUGUAAAUA			98.9 nM	18.8 nM
GUACUGAAGCUUUGCUUUAGUCGUACAUGAGGAUCACCCAUGUAGGAUAUGGUAGGCUAUGCUUACUAGAAGGAUAGAGUGAUC			88.8 nM	46.4 nM
GGGCUGUCAGGAUAUCUCGGGCUCGGGUAAACUCGGGCUCGGGAGAAGGGACAUGAGGAUCACCCAUGUGGCCC			30.4 nM	33 nM
GGAAACUACGAGAAGGACAUGUGGUCCUUCAGUUACAUGAGGAUCACCCAUGUAGGAUAUCGUAGUUUCAGGAUCGUGAGAUCG			35.6 nM	9.39 nM
UUACUCAUGUAAGGAUAUGUAGCCGUUUCGGCUGCAGAAGGUACUAUAAUACAUGAGGAUCACCCAUGUCUUUUUAAUUUAGAC	69.3 nM	39.8 nM		
UUACUAUUGGAGAAGGCUCAAUAAUAUAUAAAGGGAGGAUAUCCAACAUGAGGAUCACCCAUGUUUCACCCAUAUGAGGAUCAC			13.1 nM	12.5 nM
AAAUGCCUGUCGAUGCUCGACAUGAGGAUCACCCAUGUAUAGCAGGAUAUGCAGAACUGACUCGUGCAGAAGGGCUAUACCUAA			38.2 nM	315 nM
UCUUUCUUUGUGAGGAUAUGCCCAAAUAAAAGCGGGCAGAAGGCACAUGAGGAUCACCCAUGUUCUGCGGUUUU			54.5 nM	486 nM
CUUAGUAUCUAGGAUAUCUAGUACAUAGUAUCUAGAGAAGGAGAUACAUGAGGAUCACCCAUGUUCUGUGUUCU			23.9 nM	68.7 nM
AGGCAGCUACAUGAGGAUCACCCAUGUCUGUUUGGAUCUUCCAGAAGGCACGUAAAAUCGGUGGGUGAGGAUAUGGUAGGUCCC	30.9 nM	9.91 nM		
GUAGCAUACGGAGGAUAUUCAUAUAAUAAAUAAACAUGAGGAUCACCCAUGUGGCGAAAGCCUUGGGAGAAGGCCGAAUGCUAC	805 nM	39.8 nM		
CUAGCAACAUGAGGAUCACCCAUGUAGGAUAUCGCUAUUGUAAUCAUGAAACAUGAUUACAAUAGCGAGAAGGACAUAUGCUAC			9.59 nM	11 nM
GGGUACAUCGGAGGAUAUCAUGUAAAUACAUGAGGAUCACCCAUGUCGAUGGAGACAGCGGAGAUUGAGAAGGCCGAUGUACCG	105 nM	190 nM		
UAUUAUCACGAAGGAUAUGCUGACAUGAGGAUCACCCAUGUAUGUAUAUUGGUCCAGCGUAUUUAGCAGAAGGUCGUGAGUAAA			45.4 nM	73.5 nM
UGAAUGUAGGAGAAGGAGGACUUCAUGAGGAUCACCCAUGUGUUAGGACUUAGGAUAUUUGACGACAUGAGGAUCACCCAUGUG	62.5 nM	55.7 nM		
AGCAAGUUUACAUGAGGAUCACCCAUGUUUUUUAGGGUUAUCAGAAGGUACAUUUUGAGAUAGAGUAAGGAUAUGAUAUAUGCG	169 nM	55 nM		
ACUAUACGAGGAUAUACUGACGGGCCUCAGGCAUACAUCAAACAUGAGGAUCACCCAUGUAGAAGGCGUAUACU			79.4 nM	29.2 nM
